In ChEMBL document CHEMBL2331188, “Synthesis and biochemical activities of antiproliferative amino acid and phosphate derivatives of microtubule-disrupting β-lactam combretastatins” (Eur J Med Chem, 2013):
Values after ≈ are worked out from the molar mass of the structure shown. Active and inactive are the calls of the source. The calls are words filed in the database; no cut-off is given here.

Columns and labels:
MCF7 [1] = experiment: Antiproliferative activity against human MCF7 cells assessed as inhibition of cell growth after 72 hrs by MTT assay; type: functional, cell-based; details: MCF7, 72 h
How it was run: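 MCF-7 cells in MEM with 10% FBS, 2 mM L-glutamine, penicillin/streptomycin and 1% non-essential amino acids. Seeded at 2.5 × 10⁴ cells/mL, grown 24 h at 37 °C, then dosed from ethanol stocks over 1 nM–100 µM for 72 h; vehicle was ethanol 1% v/v. Read-out was MTT at 1 mg/mL for 2 h, solubilised in DMSO, absorbance relative to control as 100% viability. Triplicate; mean ± S.E.M of at least three experiments.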

[2] = Half life in human plasma at pH 4 to 9; type: ADME, cell-free
[3] = Aqueous solubility of the compound after 24 hrs by HPLC analysis; type: physicochemical; details: aqueous medium
How it was run: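 Compound was shaken in water at 300 shakes/min for 24 h, then filtered. The filtrate was quantified by HPLC on a C18 column with acetonitrile/water 70:30 at 1 mL/min, detection at 254 nm. The value is the maximum of n = 3.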

[4] = Solubility in human plasma; type: ADME, cell-free
MCF7 [5] = experiment: Induction of cell cycle arrest in human MCF7 cells assessed as accumulation of cells in G2/M phase at 100 nM after 48 hrs by propidium iodide staining based flow cytometry; type: functional
How it was run: (§1)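 MCF-7 cells seeded at 1 × 10⁵ cells/cm³ and treated after 24 h for 48 h; vehicle was 1% ethanol v/v. Cells were fixed in 70% ethanol:PBS overnight at −20 °C, then stained with RNase 0.5 mg/mL and propidium iodide 0.15 mg/mL for 30 min at 37 °C. Analysed by flow cytometry, at least 10,000 gated cells, sub-diploid counted as sub-G1. Mean ± SEM of at least three experiments; one-way ANOVA with Bonferroni test.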

MCF7 [6] = experiment: Induction of cell cycle arrest in human MCF7 cells assessed as accumulation of cells in sub-G1 phase at 100 nM after 48 hrs by propidium iodide staining based flow cytometry; type: functional; how it was run: as §1
MCF7 [7] = experiment: Induction of mitotic catastrophe in human MCF7 cells at 100 nM after 16 hrs by immunofluorescence analysis; type: functional, cell-based
How it was run: (§2)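 MCF-7 cells seeded at 1 × 10⁵ per well on chamber slides and treated 16 h; vehicle was 1% ethanol v/v. Fixed in methanol at −20 °C for 30 min and blocked in 5% BSA/PBST. Stained with anti-α-tubulin DM1A (1:20) and then FITC anti-mouse (1:100), each 1 h at room temperature, with DAPI counterstain. Imaged by confocal microscopy; three separate experiments.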

MCF7 [8] = experiment: Induction of microtubule depolymerization in human MCF7 cells assessed as complete loss of microtubule formation at 100 nM after 16 hrs by immunofluorescence analysis; type: cell-based; how it was run: as §2
[9] = Inhibition of bovine brain tubulin polymerization measured every 30s for 30 mins by spectrophotometric analysis; set-up: species or system Bos taurus
Bos taurus [10] = organism: Bos taurus; experiment: Inhibition of bovine brain tubulin polymerization measured every 30s for 60 mins by spectrophotometric analysis
MCF7 [11] = experiment: Induction of cell cycle arrest in human MCF7 cells assessed as accumulation of cells in G2/M phase at 1 uM after 48 hrs by propidium iodide staining based flow cytometry; type: functional; how it was run: as §1
MCF7 [12] = experiment: Induction of cell cycle arrest in human MCF7 cells assessed as accumulation of cells in sub-G1 phase at 1 uM after 48 hrs by propidium iodide staining based flow cytometry; type: functional; how it was run: as §1
MCF7 [13] = experiment: Induction of mitotic catastrophe in human MCF7 cells at 1 uM after 16 hrs by immunofluorescence analysis; type: functional, cell-based; how it was run: as §2
MCF7 [14] = experiment: Induction of microtubule depolymerization in human MCF7 cells assessed as complete loss of microtubule formation at 1 uM after 16 hrs by immunofluorescence analysis; type: cell-based; how it was run: as §2
Bos taurus [15] = organism: Bos taurus; experiment: Inhibition of bovine brain tubulin polymerization at 10 uM measured every 30s for 60 mins by spectrophotometric analysis
Colon 26 = experiment: Antiproliferative activity against mouse Colon 26 cells assessed as inhibition of cell growth; type: functional, cell-based
[16] = Solubility in human plasma at pH 7.2 to 7.5; type: ADME, cell-free

**Q.** What does the source list for `COc1ccc([C@H]2[C@H](c3ccc(NC(=O)CN)cc3)C(=O)N2c2cc(OC)c(OC)c(OC)c2)cc1`?
**A.** IC50 (MCF7 [1]): 91 nM; half-life [2]: > 24 h; solubility at 24 h [3]: 60 µg/mL (≈ 122 µM)

**Q.** For `COc1ccc([C@H]2[C@H](c3ccc(NC(=O)[C@@H](N)C(C)C)cc3)C(=O)N2c2cc(OC)c(OC)c(OC)c2)cc1`, which IC50 (MCF7 [1]) is on record?
**A.** 50 nM

**Q.** And the solubility at 24 h [3]?
**A.** 4 µg/mL (≈ 7.5 µM)

**Q.** Which solubility [4] does the source give for `COc1ccc(/C=C\c2cc(OC)c(OC)c(OC)c2)cc1N` here?
**A.** 3300 µg/mL (≈ 10500 µM)

**Q.** For `COc1ccc([C@H]2[C@H](c3ccc(NC(=O)[C@H](C)N)cc3)C(=O)N2c2cc(OC)c(OC)c(OC)c2)cc1`, which IC50 (MCF7 [1]) is on record?
**A.** 35 nM

**Q.** For `COc1ccc([C@H]2[C@H](c3ccc(NC(=O)[C@@H](N)Cc4ccccc4)cc3)C(=O)N2c2cc(OC)c(OC)c(OC)c2)cc1`, which Activity (MCF7 [5]) is on record?
**A.** Active

**Q.** What about the Activity (MCF7 [6]) of the same molecule?
**A.** Active

**Q.** What about the Activity (MCF7 [7]) of the same molecule?
**A.** Active

**Q.** What about the Activity (MCF7 [8]) of the same molecule?
**A.** Active

**Q.** What about the IC50 [9] of the same molecule?
**A.** 2400 nM

**Q.** And the inhibition (Bos taurus [10])?
**A.** Dose-dependent effect

**Q.** And the IC50 (MCF7 [1])?
**A.** 27 nM

**Q.** And the solubility at 24 h [3]?
**A.** 140 µg/mL (≈ 241 µM)

**Q.** With `COc1ccc([C@H]2[C@H](c3ccc(N)cc3)C(=O)N2c2cc(OC)c(OC)c(OC)c2)cc1` as the molecule, how does the half-life [2] read?
**A.** > 24 h

**Q.** Which results are given for `COc1ccc([C@H]2[C@H](c3ccccc3)C(=O)N2c2cc(OC)c(OC)c(OC)c2)cc1NC(=O)[C@@H](N)C(C)C`?
**A.** Activity (MCF7 [11]): Active; Activity (MCF7 [12]): Active; Activity (MCF7 [13]): Active; Activity (MCF7 [14]): Active; IC50 [9]: 5200 nM; inhibition (Bos taurus [10]): Dose-dependent effect; IC50 (MCF7 [1]): 460 nM; half-life [2]: > 24 h; solubility at 24 h [3]: 110 µg/mL (≈ 206 µM)

**Q.** With `COc1ccc([C@H]2[C@H](c3ccccc3)C(=O)N2c2cc(OC)c(OC)c(OC)c2)cc1NC(=O)[C@@H](N)Cc1ccccc1` as the molecule, how does the IC50 (MCF7 [1]) read?
**A.** 1130 nM

**Q.** Which Activity (MCF7 [5]) does the source give for `COc1ccc([C@H]2[C@H](c3ccccc3)C(=O)N2c2cc(OC)c(OC)c(OC)c2)cc1OP(=O)(O)O` here?
**A.** Active

**Q.** What about the Activity (MCF7 [6]) of the same molecule?
**A.** Active

**Q.** What about the inhibition (Bos taurus [15]) of the same molecule?
**A.** inactive

**Q.** What about the IC50 (MCF7 [1]) of the same molecule?
**A.** 71 nM

**Q.** What about the solubility at 24 h [3] of the same molecule?
**A.** 300 µg/mL (≈ 582 µM)

**Q.** With `COc1ccc([C@H]2[C@H](c3ccccc3)C(=O)N2c2cc(OC)c(OC)c(OC)c2)cc1NC(=O)CN` as the molecule, how does the IC50 (MCF7 [1]) read?
**A.** 1100 nM

**Q.** For `COc1ccc(/C=C\c2cc(OC)c(OC)c(OC)c2)cc1NC(=O)[C@@H](N)CO` [OMBRABULIN], which IC50 (Colon 26) is on record?
**A.** 27.2 nM

**Q.** And the solubility [16]?
**A.** 110 µg/mL (≈ 273 µM)

**Q.** And the solubility [4]?
**A.** 3300 µg/mL (≈ 8200 µM)

**Q.** For `COc1ccc([C@H]2[C@H](c3ccc(O)cc3)C(=O)N2c2cc(OC)c(OC)c(OC)c2)cc1OP(=O)(O)O`, which Activity (MCF7 [5]) is on record?
**A.** Active

**Q.** And the Activity (MCF7 [6])?
**A.** Active

**Q.** What about the Activity (MCF7 [7]) of the same molecule?
**A.** Active

**Q.** And the Activity (MCF7 [8])?
**A.** Active

**Q.** What about the inhibition (Bos taurus [15]) of the same molecule?
**A.** inactive

**Q.** And the IC50 (MCF7 [1])?
**A.** 22 nM

**Q.** What about the half-life [2] of the same molecule?
**A.** > 24 h

**Q.** What about the solubility at 24 h [3] of the same molecule?
**A.** 140 µg/mL (≈ 263 µM)

**Q.** Which IC50 (MCF7 [1]) does the source give for `COc1ccc([C@H]2[C@H](c3ccc(NC(=O)[C@@H](N)CCCCN)cc3)C(=O)N2c2cc(OC)c(OC)c(OC)c2)cc1` here?
**A.** 690 nM

**Q.** With `COc1ccc([C@H]2[C@H](c3cccs3)C(=O)N2c2cc(OC)c(OC)c(OC)c2)cc1OP(=O)(O)O` as the molecule, how does the Activity (MCF7 [5]) read?
**A.** Active

**Q.** What about the Activity (MCF7 [6]) of the same molecule?
**A.** Active

**Q.** And the Activity (MCF7 [7])?
**A.** Active

**Q.** And the Activity (MCF7 [8])?
**A.** Active

**Q.** And the IC50 (MCF7 [1])?
**A.** 20 nM

**Q.** And the solubility at 24 h [3]?
**A.** 450 µg/mL (≈ 863 µM)

**Q.** Which results are given for `CC[C@H](C)[C@H](N)C(=O)Nc1cc([C@H]2[C@H](c3ccccc3)C(=O)N2c2cc(OC)c(OC)c(OC)c2)ccc1OC`?
**A.** IC50 (MCF7 [1]): 1100 nM; solubility at 24 h [3]: 110 µg/mL (≈ 201 µM)

**Q.** For `COc1ccc([C@H]2[C@H](c3ccc(NC(=O)[C@@H](N)CO)cc3)C(=O)N2c2cc(OC)c(OC)c(OC)c2)cc1`, which IC50 (MCF7 [1]) is on record?
**A.** 860 nM

**Q.** Which IC50 (MCF7 [1]) does the source give for `COc1ccc([C@H]2[C@H](c3ccccc3)C(=O)N2c2cc(OC)c(OC)c(OC)c2)cc1NC(=O)[C@H](C)N` here?
**A.** 760 nM

**Q.** And the solubility at 24 h [3]?
**A.** 370 µg/mL (≈ 732 µM)

**Q.** Which IC50 (MCF7 [1]) does the source give for `COc1ccc([C@H]2[C@H](c3ccccc3)C(=O)N2c2cc(OC)c(OC)c(OC)c2)cc1NC(=O)[C@@H](N)CCCCN` here?
**A.** 9800 nM

**Q.** With `COc1ccc([C@H]2[C@H](c3ccccc3)C(=O)N2c2cc(OC)c(OC)c(OC)c2)cc1N` as the molecule, how does the half-life [2] read?
**A.** > 24 h

**Q.** For `COc1ccc([C@H]2[C@H](c3ccccc3)C(=O)N2c2cc(OC)c(OC)c(OC)c2)cc1NC(=O)[C@@H](N)CO`, which IC50 (MCF7 [1]) is on record?
**A.** 780 nM

**Q.** What about the solubility at 24 h [3] of the same molecule?
**A.** 200 µg/mL (≈ 383 µM)

**Q.** Which half-life [2] does the source give for `COc1ccc([C@H]2[C@H](c3ccc(O)cc3)C(=O)N2c2cc(OC)c(OC)c(OC)c2)cc1O` here?
**A.** > 24 h

**Q.** For `COc1ccc([C@H]2[C@H](c3ccccc3)C(=O)N2c2cc(OC)c(OC)c(OC)c2)cc1NC(=O)[C@@H](N)Cc1ccc(O)cc1`, which IC50 (MCF7 [1]) is on record?
**A.** 740 nM
